# Screening results from PubChem.
# Rows were chosen to be rich in hits. Some 0.7% of all compounds tested hit in one or more screens of this group.
# GC-A act: GC-A (human) enzyme activation; P16066; HEK293 GC-A cells, cGMP TR-FRET, EC30 ANP; 0% at EC30 ANP, 100% saturating ANP; activation, % at 10 µM; hit rate 0.14% among 370,000; in the data active means activation above about 40%
# Target sequence (P16066 whole entry, looked up): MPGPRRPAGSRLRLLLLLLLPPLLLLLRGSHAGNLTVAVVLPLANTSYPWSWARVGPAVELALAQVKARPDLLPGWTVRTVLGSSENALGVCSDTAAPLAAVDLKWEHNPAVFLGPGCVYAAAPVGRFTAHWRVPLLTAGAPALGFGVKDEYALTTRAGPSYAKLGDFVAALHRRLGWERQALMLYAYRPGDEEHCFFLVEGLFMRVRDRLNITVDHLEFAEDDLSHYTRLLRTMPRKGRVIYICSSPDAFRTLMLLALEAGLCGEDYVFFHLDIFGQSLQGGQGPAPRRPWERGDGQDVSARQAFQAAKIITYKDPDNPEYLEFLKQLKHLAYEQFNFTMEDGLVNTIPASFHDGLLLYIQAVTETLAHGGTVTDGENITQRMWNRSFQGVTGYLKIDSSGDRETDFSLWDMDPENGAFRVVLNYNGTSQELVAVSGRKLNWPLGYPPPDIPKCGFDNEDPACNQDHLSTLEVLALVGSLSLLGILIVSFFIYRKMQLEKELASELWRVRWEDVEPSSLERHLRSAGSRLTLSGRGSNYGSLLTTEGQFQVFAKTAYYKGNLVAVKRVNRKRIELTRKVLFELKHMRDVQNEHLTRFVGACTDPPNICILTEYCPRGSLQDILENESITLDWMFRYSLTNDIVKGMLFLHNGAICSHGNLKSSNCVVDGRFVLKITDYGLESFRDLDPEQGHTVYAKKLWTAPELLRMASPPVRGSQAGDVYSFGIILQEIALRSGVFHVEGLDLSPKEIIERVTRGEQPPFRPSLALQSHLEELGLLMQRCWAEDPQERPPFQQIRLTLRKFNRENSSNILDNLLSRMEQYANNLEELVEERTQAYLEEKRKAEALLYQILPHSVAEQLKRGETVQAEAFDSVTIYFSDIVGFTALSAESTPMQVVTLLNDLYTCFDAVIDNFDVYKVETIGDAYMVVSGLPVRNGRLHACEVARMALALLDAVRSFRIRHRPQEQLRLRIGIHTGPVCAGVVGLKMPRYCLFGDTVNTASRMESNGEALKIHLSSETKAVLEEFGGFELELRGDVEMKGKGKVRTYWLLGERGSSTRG
# CaV13 ICDI inh: Disruptors of the CACNA1D IQ motif to Ca2+-dependent inactivation inhibitor domain association, primary screening, Förster resonance energy transfer in intact living …; HEK cells, CFP/YFP FRET ICDI-IQ, plate reader, 10 min; percent FRET-ratio fall versus neutral wells; inhibition, % at 12.3 µM; hit rate 0.098% among 340,000;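 active means mean replicate inhibition of at least 30% and at least 1% of replicates passing that level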;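 further: 0% = median of the neutral control wells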
# XiGFP reactiv: reactivates the inactive X chromosome in mouse fibroblasts. XiGFP mouse fibroblasts, % GFP-positive cells imaging, 3 d; cells co-treated with 5-aza-dC sensitizer; scaled so ellipticine positive control = 100%. activation, % at 7.58 µM. hit rate 0.055% among 360,000;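 active means mean normalized replicate activation at least 10% and every replicate at or above 10%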;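 further: 0% = median of on-plate neutral control wells and 100% = ellipticine 6 µM median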
#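 System: 68-5-11 XiGFP fibroblast line; Timing: 3 days compound exposure; Compound dosing: one concentration, pinned; Benchmarks: positive control ellipticine, 6 µM final; Buffer or medium: DMEM containing 5-aza-dC.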
# Vif inh: blocks HIV Vif function; inhibition, % at 7.49 µM; hit rate 0.35% among 340,000; AID 602346; HEK293T cells, Vif self-association by quenched fluorescence, imaging, 24 h; in the data active means inhibition above about 50%, passing the limit was not always enough
# NPR2 activator: GC-B (human) receptor activation | P20594 | HEK293-GC-B cells, CNP EC30, cGMP TR-FRET; 0% at EC30 CNP, 100% saturating CNP | activation, % at 10 µM | hit rate 0.11% among 370,000;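 active means activation at 10 µM reaching about 35% in either raw or pattern-adjusted values, limit read from the data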
# Glyco luc inh: blocks N-linked glycosylation in D54 reporter cells. D54 ERlucT glycosylation luciferase reporter, 24 h; percent of 100 nM tunicamycin response. reporter increase, % at 12.5 µM. hit rate 0.23% among 360,000;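 active means mean luciferase reporter signal, scaled so untreated is 0 and the glycosylation-blocking control 100, at or above a set limit in every replicate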;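 further: luciferase carries N-glycosylation sites so blocking glycosylation raises the light; 0% = median of neutral control wells and 100% = median of 100 nM tunicamycin wells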
# * marks the source's active call; other numbers are inactive results; · = no result shown; + = active, no number.
SMILES,GC-A act,CaV13 ICDI inh,XiGFP reactiv,Vif inh,NPR2 activator,Glyco luc inh
COc1cc([C@@H]2c3cc4c(cc3[C@H](O)[C@H]3COC(=O)[C@H]23)OCO4)cc(OC)c1OC,-5,-8,1,+,1,12
Fc1ccccc1CNc1cc(Cl)cc(Cl)c1,2,-2,·,119*,-4,1
O=S(=O)(Nc1ccc(Nc2ccccc2)cc1)c1ccc(F)cc1,3,-4,0,-5,-2,-1
CC(=O)c1c(N)nc2n(c1=O)CCCCC2,-1,·,·,-2,112*,4
CCOC(=O)C1=C(C)N(CCCC(=O)O)C(=O)NC1c1ccccc1 (stereo not drawn),3,-10,0,-4,1,0
CCOC(=O)c1[nH]c(C)c(C(=O)Nc2cc(OC)ccc2OC)c1C,-3,-10,·,54*,-6,35*
CCCOc1ccccc1N/C(=N\S(=O)(=O)c1ccc(C)cc1)Nc1nc(C)cc(C)n1,45*,·,·,-3,54*,0
CCCC(=O)Nc1ccc2c(c1)OC[C@@H](C)N(Cc1cccc(F)c1)C[C@H](C)[C@@H](OC)CN(C)C2=O,·,·,-1,·,·,·
COC(=O)c1ccc2c(=O)n(Cc3ccco3)c(SCC(=O)Nc3cc(C)on3)nc2c1,6,-3,0,53*,7,62*
CCOC(=O)CC(=O)CSc1nc2ccc(C)cc2cc1C#N,14,-10,·,83*,0,-7
C=CCn1c2ccccc2c2nnc(SCC(N)=O)nc21,2,-2,0,1,0,0
Cc1ccccc1C(=O)N1CCC(C(=O)N2CCN(c3ncccn3)CC2)CC1,0,-5,0,1,-1,-2
Nc1ncnc2c1ncn2[C@@H]1O[C@H](CO)C[C@H]1O,0,-5,0,56*,2,5
CN1CCN(CC(=O)NC2CCCCC2)CC1,-3,-9,·,92*,4,-1
C=CCn1c(=O)c2c(C)c(C)sc2n2c(Nc3ccc(OC)cc3)nnc12,34,0,·,-27,39*,1
COC(=O)c1cc(=O)n(-c2ccc(F)cc2)c(=Nc2ccc(F)cc2)s1,18,-6,0,-5,18,39*
Cc1ccc(N(CC(=O)NCc2ccc3c(c2)OCO3)C(=O)c2csnn2)cc1,3,-3,0,10,2,1
Cc1ccc(C(=O)N/N=C/c2ccc([N+](=O)[O-])s2)cc1,-3,-8,·,8,-7,-7
COc1ccc(CCN2C(=O)C=CC2=O)cc1OC,16,-14,0,3,4,-7
COc1ccc2c3c(n(C)c2c1)[C@@H](CO)N(C(=O)c1ccccc1)CC31CCN(C)CC1,·,·,0,·,·,·
CC(C)CNC(=S)NC1CCCC1,1,-3,·,63*,7,2
O=c1cc(N=Nc2ccc(Cl)cc2)[nH]c(=O)[nH]1,16,-5,0,-1,11,70*
Cc1ccc(/C=c2\sc3nc(-c4cccnc4)nn3c2=O)cc1,15,-4,·,-1,-6,0
C[C@@H]1CN([C@@H](C)CO)C(=O)c2cc(-c3ccccc3F)cnc2O[C@H]1CN(C)Cc1ccccc1,·,·,-1,·,·,·
CC1=C(C(=O)N2CCOCC2)C(c2ccc(-c3ccccc3)cc2)NC(=S)N1 (stereo not drawn),79*,10,0,-4,70*,1
SMILES,GC-A act,CaV13 ICDI inh,XiGFP reactiv,Vif inh,NPR2 activator,Glyco luc inh
COc1ccc2c(c1)c(/C=N/Nc1nc3ccccc3[nH]1)c(C)n2C,2,-4,17*,-4,-2,-7
COc1cccc(S(=O)(=O)N(C)C[C@@H]2Oc3cc(C4=CCCCC4)ccc3S(=O)(=O)N([C@@H](C)CO)C[C@@H]2C)c1,·,·,-1,·,·,·
CO[C@@H]1CN(C)C(=O)c2ccc(NC(=O)C3CC3)cc2OC[C@@H](C)N(C(=O)CN(C)C)C[C@@H]1C,·,·,0,·,·,·
Nc1nonc1-c1nc2ccccc2n1CC(=O)Nc1ccccc1,-8,4,0,5,-2,4
COc1ccc(C[C@H]2CN3C(=NC[C@@H]3Cc3ccccc3)N2CCNC(=O)CCC2CCCCC2)cc1,-10,65*,0,-6,-12,-16
C[C@@H]1CN([C@H](C)CO)C(=O)c2cc(NC(=O)Nc3ccc(F)cc3)ccc2O[C@@H](C)CCCCO[C@H]1CN(C)C(=O)Nc1ccc(F)cc1,·,·,0,·,·,·
CCCNC(=O)[C@H]1[C@H](CO)[C@H]2Cn3c(ccc(C4=CCCC4)c3=O)[C@@H]1N2S(C)(=O)=O,·,·,0,·,·,·
C[C@@H]1CN([C@@H](C)CO)S(=O)(=O)c2ccc(-c3cccnc3)cc2O[C@H]1CN(C)Cc1cncnc1,·,·,0,·,·,·
CCC(=O)Nc1ccc2c(c1)C(=O)N(C)[C@H]1CC[C@@H](CC(=O)NCc3ccccc3Cl)O[C@@H]1CO2,·,·,0,·,·,·
CN1c2ccc(-c3ccccc3)cc2[C@@H]2[C@@H](CCN2C(=O)c2ccc3c(c2)OCO3)[C@@H]1CO,·,·,0,·,·,·
Cc1oc(C(=O)O)cc1COc1ccc2c(C)cc(=O)oc2c1,0,·,·,-4,3,2
O=C(NCCCN1CCOCC1)c1cc(-c2ccccc2)on1,2,-7,·,18,-3,30*
CCC1(O)C(=O)OCc2c1cc1n(c2=O)Cc2cc3cc(O)ccc3nc2-1 (stereo not drawn),56*,·,·,8,0,-12
COc1ccc(C2CC(c3ccc(Cl)cc3)=NN2c2ccc(S(N)(=O)=O)cc2)cc1 (stereo not drawn),10,-4,0,24,0,-4
COCC(=O)Nc1ccc2c(c1)C(=O)N(C)[C@@H]1CC[C@@H](CC(=O)NCc3ccccc3)O[C@@H]1CO2,·,·,0,·,·,·
C[C@@H]1CN([C@H](C)CO)C(=O)Cc2cc(NC(=O)Cn3cnnn3)ccc2O[C@H]1CN(C)C(=O)Nc1cccc2ccccc12,·,·,0,·,·,·
CO[C@@H]1CN(C)C(=O)c2ccc(NC(=O)c3ccc(-c4ccccc4)cc3)cc2OC[C@@H](C)NC[C@H]1C,·,·,0,·,·,·
Cc1sc(NC(=O)c2cccc(N3C(=O)CCC3=O)c2)nc1-c1ccccc1,77*,-6,0,2,-7,-2
O=C1NC(Cc2ccccc2)c2nc3cc(F)c(F)cc3c(=O)n2-c2cc3ccccc3cc21 (stereo not drawn),-6,-7,0,8,-2,4
